{"source": "the RNAGym collection of RNA variant scans (doi:10.1126/science.aae0568)", "parents": {"B1": {"name": "tRNA (parent)", "chain": "GUUCCGUUGGCGUAAUGGUAACGCGUCUCCCUCCUAAGGAGAAGACUGCGGGUUCGAGUCCCGUACGGAACG"}}, "note": "Fewer inactive variants are shown than the library holds.", "data": [{"variants_of": "B1", "assay": "yeast fitness relative to wild type (ratio to wild type); higher = fitter; tRNA-Arg(CCU), competitive growth, 37 C, YPD", "in_short": "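A pool of Saccharomyces cerevisiae strains, each with a tRNA-Arg(CCU) gene variant at the native genomic locus, was competed in YPD at 37°C for 24 hours across six parallel replicates. The variants had been chemically synthesised at a 3% per-site mutation rate over 69 sites, and gene amplicons before and after competition were read by 100-nucleotide paired-end sequencing. Darwinian fitness relative to wild type rested on changes in genotype frequencies. Genotypes required ≥ 100 starting reads, and estimates < 0.5 were set to 0.5.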", "values": [{"variant": "GUUCCGUUAGCGUAAUGGUAACGCGUCUCCCUCUUAAGGAGAAGAAUGCGGGUUCGAGUCCUGUAUGGAACG", "yeast fitness": "≤ 0.5"}, {"variant": "GUUCCGUUAGCGUAAUGGUAACGCGUCUCCCUCCUAAGGAGAAGACUGCGGGUUCGAGUGCCGUACGGAUCG", "yeast fitness": 0.584}, {"variant": "GUUCCGUUAGCGUAAUGGUAACGCGUCUCCCUCCUAAGGAGAAGACUGCGGGUUCGAGUUCCGGACGGAACG", "yeast fitness": 0.696}, {"variant": "GUUCCGUUAGCGUAAUGGUAACGCGUCUCCCUCUUGAGGAGAAGACUGGGGGUUCGAGUCCAGUCCGGAACG", "yeast fitness": "≤ 0.5"}, {"variant": "GUUCCGUUAGCGUAAUGGUAACGCGUCUCCCUCCUAAGGAGAAGACUGCGGGUUCGAGUGCCGUACAGAACG", "yeast fitness": "≤ 0.5"}, {"variant": "GUUCCGUUAGCGUAAUGGUAACGCGUCUCCCUCCUAAGGAGAAGACUGUGGGUUCGAGUCCCGUACGGCACG", "yeast fitness": 0.85}, {"variant": "GUUCCGUUAGCGUAAUGGUAACGCGUCUCCCUCCUAAGGAGAAGAUUGCGGGUUCGAGUCCCGUACGGAACG", "yeast fitness": 0.943}, {"variant": "GUUCCGUUAGCGUAAUGGUAACGCGUCUCCCUCCUAAGGAGAAGACUGUGGGUUCGAGUCCCGUACGGAACG", "yeast fitness": 0.845}, {"variant": "GUUCCGUUAGCGUAAUGGUAACGCGUCUCCCUCCUAAGGAGAAGACUGCGGGUUGGAGUCCCGUCCGGAACG", "yeast fitness": "≤ 0.5"}, {"variant": "GUUCCGUUAGCGUAAUGGUAACGCGUCUCCCUGCUAAGGAGCAGACUGUGGGUUGGAGUCCCGUACGGAACG", "yeast fitness": 0.729}, {"variant": "GUUCCGUUAGCGUAAUGGUAACGCGUCUCCCUUCUAAGGAGAAGACUGGGGGUUCGAGUCCCGUACGGAACG", "yeast fitness": "≤ 0.5"}, {"variant": "GUUCCGUUAGCGUAAUGGUAACGCGUCUCCCUCCUAAGGAGAAGACUGCGGGUUUGAGUCCCGUACGGAGCG", "yeast fitness": 0.536}, {"variant": "GUUCCGUUAGCGUAAUGGUAACGCGUCUCCCUCCUAAGGAGAAGACUGCGGGUUUGAGUCCCGUACGGAUCG", "yeast fitness": 0.623}, {"variant": "GUUCCGUUAGCGUAAUGGUAACGCGUCUCCCUCCUAAGGAGAAGACUGUGGGUUCGAGUCCCGUUCGGAACG", "yeast fitness": 0.651}, {"variant": "GUUCCGUUAGCGUAAUGGUAACGCGUCUCCCUCCUAAGGAGAAGAUUGCGGGUUCGAGUCCCGUACCGAACG", "yeast fitness": 0.633}, {"variant": "GUUCCGUUAGCGUAAUGGUAACGCGUCUCCCUCCUAAGGAGAAGACUGUGGGUUCGAGUCCCGUACGCAACG", "yeast fitness": 0.657}, {"variant": "GUUCCGUUAGCGUAAUGGUAACGCGUCUCCCUCCUAAGGAGAAGACUGUGGGUUCGAGUCCCGUACGAAACG", "yeast fitness": 0.668}, {"variant": "GUUCCGUUAGCGUAAUGGUAACGCGUCUCCCUCCUAAGGAGAAGACUGCGGGUUCGAGUUCCGUACGGAACG", "yeast fitness": 0.742}, {"variant": "GUUCCGUUAGCGUAAUGGUAACGCGUCUCCCUUCUAAGGAGAAGACUGCGGGUUCAAGUCCCGUACAGAACG", "yeast fitness": "≤ 0.5"}, {"variant": "GUUCCGUUAGCGUAAUGGUAACGCGUCUCCCUCCUAAGGAGAAGACUGCGGGUUCGAGUCGCGUACGGAACG", "yeast fitness": 0.705}, {"variant": "GUUCCGUUAGCGUAAUGGUAACGCGUCUCCCUGCUAAGGAGAAGACUGAGGGUUCGAGUCCCGUACGGUACG", "yeast fitness": "≤ 0.5"}, {"variant": "GUUCCGUUAGCGUAAUGGUAACGCGUCUCCCUCCUAAGGAGAAGAGUGUGGGUUCGAGUCCCGUACGGCACG", "yeast fitness": 0.709}, {"variant": "GUUCCGUUAGCGUAAUGGUAACGCGUCUCCCUCCUAAGGAGAAGAAUGCGGGUUCGAGUCACGUACGGAACG", "yeast fitness": 0.53}, {"variant": "GUUCCGUUAGCGUAAUGGUAACGCGUCUCCCUUCUUAGGAGAAGACUGCGGGUUCGAGUCCCGUACGGAACG", "yeast fitness": 0.536}, {"variant": "GUUCCGUUAGCGUAAUGGUAACGCGUCUCCCUCUUAAGGAGAAGACUGAGGAUUCGAGUCCCGUACGGAACG", "yeast fitness": "≤ 0.5"}, {"variant": "GUUCCGUUAGCGUAAUGGUAACGCGUCUCCCUCCUAAGGAGAAGAGUGCGGGUUCGAGUCACGUACGGAACG", "yeast fitness": "≤ 0.5"}, {"variant": "GUUCCGUUAGCGUAAUGGUAACGCGUCUCCCUCUUAAGGAGAAGACUGCGGGUUCGAGCCCCGUCCGGGACG", "yeast fitness": "≤ 0.5"}, {"variant": "GUUCCGUUAGCGUAAUGGUAACGCGUCUCCCUCGUAAGGAGAAGACUGCGGGUUUGAGUCCCAUACGGAACG", "yeast fitness": "≤ 0.5"}, {"variant": "GUUCCGUUAGCGUAAUGGUAACGCGUCUCCCUCGUAAGGAGAAGACUGCGGGUUCGAGUCUCGUAUGGAACG", "yeast fitness": "≤ 0.5"}, {"variant": "GUUCCGUUAGCGUAAUGGUAACGCGUCUCCCUCCUAAGGAGAAGACUGCGGGUUGGAGUCCCGUACGGAACG", "yeast fitness": 0.549}, {"variant": "GUUCCGUUAGCGUAAUGGUAACGCGUCUCCCUCCUAAGGAGAAGACUGCGGGUUUGAGUCCCGUACGGAACG", "yeast fitness": 0.65}, {"variant": "GUUCCGUUAGCGUAAUGGUAACGCGUCUCCCUCCUAAGGAGAAGACUGCGGGUUAGAGUCCCGUACGGAACG", "yeast fitness": 0.707}, {"variant": "GUUCCGUUAGCGUAAUGGUAACGCGUCUCCCUCUUAAGGAGAACCCUGCGGGUUCGAGUCCCGUAGGGAACG", "yeast fitness": "≤ 0.5"}, {"variant": "GUUCCGUUAGCGUAAUGGUAACGCGUCUCCCUCUUAAGGAGAACCCUGCGGGUUCGAGUCCCGUAAGGAACG", "yeast fitness": 0.578}, {"variant": "GUUCCGUUAGCGUAAUGGUAACGCGUCUCCCUCUUAAGGAGAAGAAUGCGGGUUCGAGUCAUGUACGGAACG", "yeast fitness": "≤ 0.5"}, {"variant": "GUUCCGUUAGCGUAAUGGUAACGCGUCUCCCUCCUAAGGAGAAGAUUGCGGGUUCGAGUCCCGUAUGGAACG", "yeast fitness": 1.04}, {"variant": "GUUCCGUUAGCGUAAUGGUAACGCGUCUCCCUCGUAAGGAGAAGACUGCGGGUUCGAGUCCCGUUCGGAACG", "yeast fitness": "≤ 0.5"}, {"variant": "GUUCCGUUAGCGUAAUGGUAACGCGUCUCCCUCGUAAGGAGAAGACUGCGGGUUCGAGUCCCGUACGGAACG", "yeast fitness": 0.588}]}]}
